High-throughput results: PubChem BioAssay, several laboratories
MKP-1 inh = inhibitors of human MKP-1 phosphatase; 65,000 compounds, 0.15% hits; inhibition, %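 (compounds tested at a single concentration somewhere between 10 and 100 µM)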; P28562; recombinant MKP-1, OMFP hydrolysis fluorescence;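 active = inhibition above about 50%, limit read from the data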;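 note: 0% = DMSO max control wells and 100% = wells with enzyme stopped by NaOH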
Target sequence (P28562 whole entry, looked up): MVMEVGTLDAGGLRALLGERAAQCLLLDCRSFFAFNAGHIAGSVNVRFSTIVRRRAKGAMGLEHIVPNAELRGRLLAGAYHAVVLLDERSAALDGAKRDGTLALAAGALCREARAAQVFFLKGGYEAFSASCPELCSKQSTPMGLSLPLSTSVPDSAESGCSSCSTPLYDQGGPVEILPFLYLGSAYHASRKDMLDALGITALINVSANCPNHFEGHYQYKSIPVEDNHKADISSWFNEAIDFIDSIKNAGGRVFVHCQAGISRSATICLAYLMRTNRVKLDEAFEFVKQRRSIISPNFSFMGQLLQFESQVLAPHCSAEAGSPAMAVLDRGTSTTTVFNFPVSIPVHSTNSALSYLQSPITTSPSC
Her2 expr inh = Her2 kinase expression inhibition | HER2 level % of control, % at 10 µM | P04626 | 65,000 compounds, 0.69% hits | SKBR-3 HER2 protein level, AlphaScreen, 18-24 h; hits give low values;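 active = HER2 level under 5% of the carrier-only control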;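 note: 100% = DMSO carrier and 0% = 500 nM PU-H71 HSP90 inhibitor; lower value means stronger loss of Her2 protein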
M1 antagonist = antagonists of rat M1 muscarinic receptor; P08482; CHO-M1 cells, Fluo-4 calcium, ACh EC80 antagonist mode; hits give low values; B-score at 10 µM; 64,000 compounds, 3.4% hits;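 active = calcium fluorescence response, raw or row-and-column corrected B-score, differing from the plate sample mean either way at a set confidence level, mostly lower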
M1 agonist = M1 muscarinic receptor agonism | 64,000 compounds, 3% hits | AID 626 | B-score at 10 µM | CHO-M1 cells, Fluo-4 calcium fluorescence, agonist mode; hits give high values;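 active = fluorescence rise, raw or as B-score row- and column-corrected plate score, outside the 99.7% band of its plate's samples, either direction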
Cdc25B block = inhibitors of human Cdc25B phosphatase | 65,000 compounds, 0.1% hits | recombinant Cdc25B, OMFP fluorescence Ex485/Em525 | inhibition, %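 (compounds tested at 10 µM final in the well)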 | P30305; in the data active = inhibition above about 50%
HEK293 NFkB inh = inhibitors of the PMA/ionomycin-induced NF-kB reporter in HEK293 cells. HEK-293 NF-kB luciferase reporter, luminescence. inhibition, % at 3 µM. 62,000 compounds, 0.21% hits. AID 465;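 active = inhibition above the mean of all tested compounds plus 3 SD, cut at about 40% in these data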;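 note: 0% = stimulated DMSO wells and 100% = 10 µM reference inhibitor 5653914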
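Timing: 1 h pretreatment, 16 h stimulation, 37 °C; system: HEK-293 cells with stable firefly luciferase reporter driven by four HIV NF-kB elements; doses: 3 µM once, 0.30% DMSO; measured by: luciferase luminescence; control set: DMSO and 10 µM reference inhibitor; repeats: single test; reagent: PMA plus ionomycin mix as NF-kB-activating stimulus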
M1 antag conf = confirmation of rat M1 muscarinic receptor antagonists; CHO-M1 cells, Fluo-4 calcium, ACh EC80 antagonism; hits give low values; 1,700 compounds, 43% hits; calcium response (max-min fluorescence) at 10 µM; shares compounds with M1 antagonist;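 active = calcium response below the same-plate mean of wells given acetylcholine alone at its 80%-effect dose, minus 3 SD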;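 note: raw fluorescence intensity difference in arbitrary instrument units and not normalized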
mGluR4 antag = mGluR4 (human) activity, M1 antagonist secondary assay; shares compounds with M1 antagonist; CHO-mGluR4 calcium flux, Fluo-4 fluorescence, glutamate EC80; hits give low values; fluorescence response (max-min) at 10 µM; 1,700 compounds, 0.9% hits; AID 678;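 active = fluorescence response below the plate's average for near-maximal glutamate wells, less 3 SD of those wells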;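 note: raw unnormalized fluorescence span taken in the window right after glutamate addition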
* hit, by the source's call; / = not tested or not shown. Only some compounds are listed: those with a hit (about 6.8% of all), similar ones and a draw of the others.

SMILES	MKP-1 inh	Her2 expr inh	M1 antagonist	M1 agonist	Cdc25B block	HEK293 NFkB inh	M1 antag conf	mGluR4 antag
COc1ccc(N2CCN(C(=O)c3ccc(CS(=O)(=O)c4ccc(OC)cc4)o3)CC2)cc1	6	97	-1.4	0.25	-2	12	/	/
O=C1CC(N(Cc2ccco2)C(=O)Nc2ccc(F)cc2)C(=O)N1c1ccc(F)cc1 (configuration not stated)	-1	70	0.45	0.62	-6	22	/	/
CCOc1ccccc1C1C(C#N)=C(SCC(=O)OC)NC(=O)C1C(=O)OC (configuration not stated)	-2	97	-2.8*	0.11	1	7	559	201
CC(C)c1nc(SCC(=O)Nc2cccc(C(F)(F)F)c2)c2c(=O)n(C)c(=O)n(C)c2n1	12	91	0.016	-0.093	-1	9	/	/
Cc1nnc(SCC(=O)Nc2nccs2)[nH]c1=O	-1	78	-14*	0.086	4	12	587	249
COc1ccc(C(=O)N2CCCC(c3nc(-c4cccs4)no3)C2)cc1 (configuration not stated)	-6	66	-0.22	-1.2	-6	19	/	/
Cc1cc(C)nc(N2CCN(c3nc(C)cc(C)n3)CC2)n1	-12	77	-7.7*	-0.26	3	17	719	217
CCC(C)c1ccc2oc(-c3ccc(NC(=O)c4ncn[nH]4)cc3)nc2c1 (configuration not stated)	16	94	-0.49	0.53	2	-15	/	/
N#Cc1nc(COc2ccc(-c3ccccc3)cc2)oc1NCCCN1CCOCC1	23	69	-3*	-1.2	0	4	545	237
COCCn1nnnc1CN(CCc1ccccc1)Cc1cc2ccc(C)cc2[nH]c1=O	20	84	0.12	-0.41	-10	0	/	/
Cc1cc(C)nc(SCc2nnc(SCc3ccccc3Cl)o2)n1	1	97	-4.5*	-0.19	0	20	515	210
Cc1cccc(OCc2nnc(SCc3cc(=O)n4cc(Br)ccc4n3)o2)c1	17	96	-3*	2	-1	25	564	233
CCCC1COC(Cn2cncn2)(c2ccc(C)cc2)O1 (configuration not stated)	-5	86	-13*	1.2	-8	1	667	245
Cn1cnnc1SCNC(=O)C(F)(F)F	-2	88	0.63	0.18	-5	13	/	/
CCCOC(=O)c1ccc(OCC(O)CN2CCN(C(=O)c3ccccc3)CC2)cc1 (configuration not stated)	12	114	-2*	-0.36	-24	10	502	240
CCOC(=O)C1CCCN(c2cc(=O)n(Cc3ccc(F)cc3)c(=O)[nH]2)C1 (configuration not stated)	2	142	0.11	3	-10	7	/	/
O=S(=O)(Nc1nccs1)c1ccc(NS(=O)(=O)c2cccs2)cc1	3	122	-0.26	-0.15	-8	16	/	/
Cc1c(C(=O)OC(C)CCN(C)C)oc2ccccc12 (configuration not stated)	-8	83	-13*	-0.6	-3	13	18*	261
Cc1ccc(NC(=O)COC(=O)C2CC2C)c(S(=O)(=O)N2CCCCC2)c1 (configuration not stated)	7	110	-2.8*	-0.44	-7	14	645	233
Cc1cc(-c2nnc(-c3cc4ccccc4oc3=O)o2)c(C)n1-c1ccccc1	22	/	0.5	-0.065	-11	17	/	/
O=C(CSc1ccc2nnc(-c3ccc(Cl)cc3)n2n1)N1CCN(c2ccccc2)CC1	14	84	-0.029	0.52	-6	11	/	/
CC1CCCC(NC(=O)c2ccc3c(=O)n(CC4CCCO4)c(=O)[nH]c3c2)C1C (configuration not stated)	23	97	-0.1	-1	-15	14	/	/
COc1ccc(C(=O)C(CN2CCCC2)c2ccccc2)cc1 (configuration not stated)	-22	-6.9*	-7.4*	0.00053	-5	/	239*	240
CC1(C)CC(=O)C2=C(C1)Nc1ccccc1N=C2	-11	69	-1.1	-1.8	1	-3	/	/
CCS(=O)(=O)n1nc(-c2ccccc2)nc1NCc1ccco1	-6	82	0.1	-0.057	0	2	/	/
SMILES	MKP-1 inh	Her2 expr inh	M1 antagonist	M1 agonist	Cdc25B block	HEK293 NFkB inh	M1 antag conf	mGluR4 antag
CCOc1ccccc1NC(=O)c1cc(CC(C)C)oc1C	-1	103	-2.4*	-0.29	-19	10	650	241
CC1CCN(c2ccc(C(=O)NCc3cccs3)cn2)CC1	7	110	-1.3	-0.4	6	5	/	/
CC(C)OC(=O)C1C2C=CC3(CN(Cc4cccs4)C(=O)C13)O2 (configuration not stated)	-13	99	0.37	-0.32	3	8	/	/
CCN(CC)CCOC(=O)c1c(C)oc2ccc(O)cc12	2	85	-3.3*	0.048	-4	4	296*	258
O=c1[nH]c(=O)n(CCO)c2nnn(Cc3ccccc3)c12	-8	81	-3.3*	-1.3	3	6	579	244
CC(=O)N(Cc1ccccc1)c1ccc(C(=O)O)cc1	-11	119	-2*	-0.26	-35	/	16*	232
Cc1ccc(CNC(=O)CSc2nc(N3CCCCC3)nc(N3CCCCC3)n2)cc1	12	104	0.34	0.81	-11	13	/	/
Cc1ccc(Cl)cc1N1CCN(C(c2ccc(C#N)cc2)c2nnnn2C2CCCC2)CC1 (configuration not stated)	14	85	-4.1*	-1.2	5	30	643	243
CN(Cc1ccccc1)S(=O)(=O)c1ccc2c(c1)OCCO2	11	99	-0.47	0.063	-11	-2	/	/
CCc1cc2c3c(c(=O)oc2cc1OC)CCCC3	10	122	-1.8*	0.036	3	20	487	202
O=C(O)CCCCCN1C(=O)CSC1=S	-14	120	-6.4*	0.29	9	10	667	241
CCN1CCc2c(C#N)c(N3CCOCC3)nc(NCc3ccccc3)c2C1	-13	57	-2.2*	-2	-2	/	572	195
